From PubChem
Compounds with a hit are over-represented: about 1.8% of the library has one in this group of screens.
M5 ag – agonists of human muscarinic M5 receptor (CHRM5) | P08912 | CHO-K1 hM5 cells, Fluo-8 calcium fluorescence; 0% DMSO wells, 100% maximal acetylcholine response | activation, % at 3 µM | hit rate 0.19% among 360,000;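 active means activation above the run's mean over test compounds plus 3 SD, cut at about 23% in these data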;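 further: signal is peak over basal fluorescence ratio across the kinetic read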
M4 ag – CHRM4 agonism in calcium assay; AID 624127; hit rate 0.14% among 360,000; activation, % at 3 µM; CHO-K1 hM4/Gqi5, Fluo-8 calcium fluorescence; vehicle 0%, full acetylcholine response 100%;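 active means activation above the run mean over all test wells plus 3 SD, cut at about 32% in these data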;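 further: peak over basal fluorescence ratio per well then scaled between controls; 0% = DMSO wells and 100% = acetylcholine at EC100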
Target sequence (P08173 whole entry, looked up): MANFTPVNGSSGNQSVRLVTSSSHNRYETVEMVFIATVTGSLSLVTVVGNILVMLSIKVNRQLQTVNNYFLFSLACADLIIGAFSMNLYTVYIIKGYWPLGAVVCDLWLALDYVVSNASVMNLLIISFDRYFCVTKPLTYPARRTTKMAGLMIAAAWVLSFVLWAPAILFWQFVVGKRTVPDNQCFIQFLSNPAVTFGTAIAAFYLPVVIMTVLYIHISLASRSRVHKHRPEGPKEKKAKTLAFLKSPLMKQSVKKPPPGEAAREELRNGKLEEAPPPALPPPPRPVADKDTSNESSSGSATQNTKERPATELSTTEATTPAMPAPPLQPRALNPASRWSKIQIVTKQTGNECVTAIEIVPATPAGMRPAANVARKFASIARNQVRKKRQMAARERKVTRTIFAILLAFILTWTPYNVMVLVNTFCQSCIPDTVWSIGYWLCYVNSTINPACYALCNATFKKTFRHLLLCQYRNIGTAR
CHRM5 PAM – potentiates acetylcholine response at human M5 receptor; P08912; CHO-K1 hM5, Fluo-8 calcium, ACh EC20 PAM; 0% = ACh EC20, 100% = ACh EC100; activation, % at 3 µM; hit rate 0.3% among 360,000;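 active means activation above the run cutoff, the mean activation of all test compounds plus 3 SD, cut at about 18% in these data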
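System: CHO-K1 cell line with stable human muscarinic M5 receptor expression | Also added: EC20 acetylcholine as agonist stimulus | Compound: One concentration, 3 µM final (nominal) | Timing: Fluo-8 loading 80 min at 37 °C plus 30 min room temperature | Measured by: Fluo-8 calcium dye fluorescence, kinetic read | Read-out basis: % activation, ACh-normalized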
CHRM5 antagonist – antagonists of human muscarinic M5 receptor (CHRM5); P08912; CHO-hM5 cells, Fluo-8 calcium fluorescence, ACh EC80; inhibition, % at 3 µM; hit rate 0.59% among 360,000;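 active means inhibition above a per-plate cutoff, the mean of that plate's test compounds plus 3 SD, cut at about 27% in these data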;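 further: 0% = acetylcholine EC80 with DMSO and 100% = DMSO without agonist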
CHRM4 antagonist – CHRM4 antagonism in calcium assay. P08173. CHO-hM4 cells, ACh EC80, Fluo-8 calcium fluorescence. inhibition, % at 3 µM. hit rate 0.73% among 360,000;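 active means inhibition above its plate's cutoff, the mean inhibition of sample wells plus 3 SD, cut at about 27% in these data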;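 further: 0% = acetylcholine EC80 with DMSO and 100% = DMSO without agonist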
CHRM4 PAM – potentiates acetylcholine response at human M4 receptor; CHO-K1 hM4/Gqi5, Fluo-8 calcium fluorescence, ACh EC20; 0% = ACh EC20, 100% = maximal ACh; activation, % at 3 µM; hit rate 0.4% among 360,000; AID 624126;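 active means activation above its plate's cutoff, the mean activation of sample wells plus 3 SD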
* hit, by the source's call.

Screening O=C(c1cccc(S(=O)(=O)N2CCCc3ccccc32)c1)N1CCN(c2ccccc2)CC1 returned M5 ag -3, M4 ag 7, CHRM5 PAM -18, CHRM5 antagonist 12, CHRM4 antagonist -13 and CHRM4 PAM -3.
`O=C(NCCN1CCN(c2cccc(Cl)c2)CC1)Nc1ccccc1` gave M5 ag -4, M4 ag 5, CHRM5 PAM -7, CHRM5 antagonist 1, CHRM4 antagonist 2 and CHRM4 PAM -13.
Screening Nn1c(SCC(=O)Nc2cccc(Br)c2)nnc1C1CC1 returned M5 ag 6, M4 ag 1, CHRM5 PAM -8, CHRM5 antagonist 7, CHRM4 antagonist 2 and CHRM4 PAM 7.
CCOC(=O)c1c(NC(=O)COC(=O)CCOc2ccc(C)cc2)sc(C(=O)N(C)C)c1C was read as M5 ag 0, M4 ag 1, CHRM5 PAM 19*, CHRM5 antagonist -26, CHRM4 antagonist -7 and CHRM4 PAM 13.
For CC1(c2ccc(OC(F)F)cc2)NC(=O)N(/N=C/c2c(O)ccc3ccccc23)C1=O (stereo not given) the results were M5 ag 0, M4 ag 1, CHRM5 PAM 0, CHRM5 antagonist 2, CHRM4 antagonist 8 and CHRM4 PAM 20*.
`COc1cc([N+](=O)[O-])cc(/C=C2/SC(=S)N(Cc3ccccc3)C2=O)c1O` gave M5 ag 9, M4 ag 32*, CHRM5 PAM -5, CHRM5 antagonist 11, CHRM4 antagonist 23 and CHRM4 PAM -20.
O=C(Nc1ccc(Oc2ccccc2)nc1)C1CCN(Cc2cccc(F)c2)CC1 was read as M5 ag -4, M4 ag 6, CHRM5 PAM -13, CHRM5 antagonist 31*, CHRM4 antagonist 1 and CHRM4 PAM -2.
Screening O=C(CCl)N1N=C(c2ccco2)CC1c1ccco1 (stereo not given) returned M5 ag 3, M4 ag 1, CHRM5 PAM 28*, CHRM5 antagonist 11, CHRM4 antagonist -7 and CHRM4 PAM 2.
For COc1c(O)cc2c(c1O)C1OC(CO)C(O)C(O)C1OC2=O (stereo not given) the results were M5 ag 46*, M4 ag 7, CHRM5 PAM -15, CHRM5 antagonist -2, CHRM4 antagonist -36 and CHRM4 PAM 7.
For COc1ccc2nc(C)cc(NCc3ccc(F)cc3)c2c1 the results were M5 ag 14, M4 ag 32*, CHRM5 PAM -6, CHRM5 antagonist 32*, CHRM4 antagonist 27* and CHRM4 PAM -7.
Screening CCOC(=O)c1ccc(NC(=S)NCc2ccc(F)cc2)cc1 returned M5 ag 10, M4 ag 20, CHRM5 PAM -26, CHRM5 antagonist 19, CHRM4 antagonist 10 and CHRM4 PAM -18.
For COc1cc(CCCN2C(N)=NC[C@H]2Cc2ccc(O)cc2)cc(OC)c1OC the results were M5 ag -2, M4 ag 0, CHRM5 PAM 18*, CHRM5 antagonist -7, CHRM4 antagonist -9 and CHRM4 PAM 14.
`OC(CCN1CCOCC1)(c1ccc(Cl)cc1)C1CCCCC1` (stereo not given) gave M5 ag -11, M4 ag -1, CHRM5 PAM -34, CHRM5 antagonist 29*, CHRM4 antagonist 39* and CHRM4 PAM -15.
`O=C(Nc1ccc2nc([C@@H]3O[C@H](CO)[C@@H](O)[C@H](O)[C@H]3O)[nH]c2c1)NC(c1ccccc1)c1ccccc1` gave M5 ag -1, M4 ag 0, CHRM5 PAM -2, CHRM5 antagonist 1, CHRM4 antagonist -7 and CHRM4 PAM 6.
N#Cc1nc(-c2ccccc2F)oc1NCCc1ccccc1 was read as M5 ag -2, M4 ag 0, CHRM5 PAM -9, CHRM5 antagonist 5, CHRM4 antagonist 27* and CHRM4 PAM 7.
`COc1ccc(-c2nc3ccccc3nc2-c2ccc(OC)c(OC)c2)cc1OC` gave M5 ag -13, M4 ag 8, CHRM5 PAM -7, CHRM5 antagonist 39*, CHRM4 antagonist -1 and CHRM4 PAM 0.
For Cn1cc([C@]2(O)C(=O)Nc3ccccc32)c2ccccc21 the results were M5 ag 1, M4 ag 3, CHRM5 PAM -1, CHRM5 antagonist -4, CHRM4 antagonist 5 and CHRM4 PAM 4.
`Cc1cccc(NC(=S)N(CCN(C)C)Cc2cc3cc(C)ccc3[nH]c2=O)c1` gave M5 ag 20, M4 ag 2, CHRM5 PAM 8, CHRM5 antagonist 0, CHRM4 antagonist 2 and CHRM4 PAM 12.
CCCCC(CC)C(=O)NCCCN1CCN(CCCNC(=O)C(CC)CCCC)CC1 (stereo not given) was read as M5 ag -8, M4 ag -1, CHRM5 PAM -1, CHRM5 antagonist -4, CHRM4 antagonist 34* and CHRM4 PAM -9.
`CCOC(=O)c1cnc2ccc(Br)cc2c1NCCO` gave M5 ag 3, M4 ag 1, CHRM5 PAM 0, CHRM5 antagonist -2, CHRM4 antagonist -12 and CHRM4 PAM 20*.
Cc1ccc(C(C(=O)NC2CCCCC2)N2CCCC2)cc1 (stereo not given) was read as M5 ag -11, M4 ag 0, CHRM5 PAM -13, CHRM5 antagonist -2, CHRM4 antagonist 3 and CHRM4 PAM -10.
Screening Cn1c(-c2ccc3c(c2)OCO3)cnc1NCc1ccccc1Cl returned M5 ag -10, M4 ag 1, CHRM5 PAM -15, CHRM5 antagonist 22, CHRM4 antagonist 50* and CHRM4 PAM -26.
`Cc1ccc(S(=O)(=O)Cn2nnnc2C(C(C)C)N2CCC(C(N)=O)CC2)cc1` (stereo not given) gave M5 ag 0, M4 ag 3, CHRM5 PAM -2, CHRM5 antagonist 18, CHRM4 antagonist 0 and CHRM4 PAM -4.
COc1ccccc1-c1cnc(C(O)c2ccc(Cl)cc2)[nH]1 (stereo not given) was read as M5 ag 3, M4 ag 3, CHRM5 PAM -2, CHRM5 antagonist -5, CHRM4 antagonist -3 and CHRM4 PAM -3.
For Cc1cnc(CNC(=O)c2csc([C@H]3C[C@H](O)[C@@H](CO)O3)n2)cn1 the results were M5 ag 1, M4 ag 1, CHRM5 PAM 3, CHRM5 antagonist 1, CHRM4 antagonist -1 and CHRM4 PAM -1.
`CN(C)CC#CCC(O)(c1ccccc1)c1ccccc1` gave M5 ag -19, M4 ag 0, CHRM5 PAM -31, CHRM5 antagonist 24, CHRM4 antagonist 24 and CHRM4 PAM -50.
